Experimental data gathered from unrelated publications.
Each line is one published result; the experiments were not run side by side.
P2RY14: P2Y purinoceptor 14 (P2RY14, Homo sapiens, UniProt Q15391)
IRAK4: Interleukin-1 receptor-associated kinase 4 (IRAK4, Homo sapiens, UniProt Q9NWZ3)
Nuclear receptor subfamily 4 group A member 2: Nuclear receptor subfamily 4 group A member 2 (Homo sapiens, UniProt P43354)

| Compound | target | test | system | conditions | quantity | result |
| --- | --- | --- | --- | --- | --- | --- |
| CCOC(=O)[C@H](Cc1c[nH]c2ccccc12)NC(=O)COc1ccc(C)cc1 | P2RY14 | cAMP, antagonist | HEK293 | 0.1 µM | inhibition | -48.9% |
| N#Cc1ccc(NC(=O)Nc2ccccc2)cc1 | TGF-beta receptor type-1 (TGFBR1, Homo sapiens, UniProt P36897) | cell-free assay, competition with immobilised ligand |  | 25 µM | remaining binding | 81% |
| C#Cc1cnc(Nc2ccc(CO)cc2)nc1Nc1ccccc1C(=O)NC | IRAK4 | enzyme activity, inhibitor, radiometric |  | 1 µM | remaining activity | 1.23% |
| Cc1nc2c(Cl)cccn2c1NC(=O)c1ccc(-c2ccc(N(C)C)cc2)o1 | Nuclear receptor subfamily 4 group A member 2 | thermal stability, DSF |  | 100 µM | ΔTm | -1.88 °C |
| CCCCC(=O)Nc1ccc(-c2ccc3ncn(CCC)c(=O)c3c2)cn1 | Ribosomal protein S6 kinase alpha-4, N-terminal kinase domain (RPS6KA4, Homo sapiens, UniProt O75676) | binding, competition with immobilised ligand |  | 0.5 µM | remaining binding | 89% |
| O=C(COc1ccc(Br)cc1)N[C@@H](Cc1c[nH]c2ccccc12)C(=O)O | P2RY14 | cAMP, antagonist | HEK293 | 0.1 µM | inhibition | 39% |
| CCCCCCCC(=O)c1c(O)cc(O)cc1CC(=O)OCC | Nuclear receptor subfamily 4 group A member 2 | thermal stability, DSF |  | 100 µM | ΔTm | -3.11 °C |
| C1=C/COCc2cc(ccc2OCCN2CCCC2)Nc2nccc(n2)-c2cccc(c2)COC/1 | Tyrosine-protein kinase JAK3, JH1 (JAK3, Homo sapiens, UniProt P52333) | cell-free assay |  | 0.1 µM | remaining signal | 7.2% |
| CC(C)OC(=O)[C@H](Cc1c[nH]c2ccccc12)NC(=O)c1ccc2nccnc2c1 | P2RY14 | cAMP, antagonist | HEK293 | 0.1 µM | inhibition | 89.6% |
| COc1cccc2c(Nc3ccc4[nH]c(C(=O)N/N=C/c5ccc(SC)cc5)cc4c3)cc(C)nc12 | Nuclear receptor subfamily 4 group A member 2 | thermal stability, DSF |  | 100 µM | ΔTm | 0.02 °C |
| CS(=O)(=NC#N)c1ccccc1Nc1nc(Nc2ccnc(CO)c2)ncc1Cl (stereo not drawn) | IRAK4 | enzyme activity, inhibitor, radiometric |  | 1 µM | remaining activity | 4.68% |
| CC(C)OC(=O)[C@H](Cc1c[nH]c2ccccc12)NC(=O)COc1ccc(Br)cc1 | P2RY14 | cAMP, antagonist | HEK293 | 0.1 µM | inhibition | 38.3% |
| COCCOCc1ccc(-c2cc3onc(-c4ccccc4)c3c(=O)n2C)cc1 | Nuclear receptor subfamily 4 group A member 2 | thermal stability, DSF |  | 100 µM | ΔTm | -0.54 °C |
| CNC(=O)c1ccccc1Nc1nc(Nc2ccc(CO)cc2)ncc1Cl | IRAK4 | enzyme activity, inhibitor, radiometric |  | 1 µM | remaining activity | 1.39% |
| CC(C)OC(=O)[C@H](Cc1c[nH]c2ccccc12)NC(=O)COc1ccc(F)cc1 | P2RY14 | cAMP, antagonist | HEK293 | 0.1 µM | inhibition | 12.1% |
| C#Cc1cc(-c2cc(Nc3nc(N[C@@H](C)c4ccc(F)cn4)ncc3Cl)n[nH]2)ccc1C=O | TRAF2 and NCK-interacting protein kinase (TNIK, Homo sapiens, UniProt Q9UKE5) | enzyme activity, inhibitor |  | 0.2 µM | inhibition | 56.6% |
| O=C(COc1ccc(Cl)cc1)N[C@@H](Cc1c[nH]c2ccccc12)C(=O)O | P2RY14 | cAMP, antagonist | HEK293 | 0.1 µM | inhibition | 47.6% |
| O=C(O)C[C@H](O)C[C@H](O)/C=C/c1c(C2CC2)nc2ccccc2c1-c1ccc(F)cc1 | Nuclear receptor subfamily 4 group A member 2 | thermal stability, DSF |  | 100 µM | ΔTm | -0.36 °C |
| COc1ccc2oc(-c3ccc4nc(N)oc4c3)c/c(=N\c3ccccc3NC(=O)CCN)c2c1 | Cyclin-dependent kinase-like 1 (CDKL1, Homo sapiens, UniProt Q00532) | binding |  | 1 µM | remaining binding | 94% |
| CCCCCCCC(=O)c1cc(OC)c(OC)c(OC)c1CC(=O)OCC | Nuclear receptor subfamily 4 group A member 2 | thermal stability, DSF |  | 100 µM | ΔTm | -1.02 °C |
| O=C(N[C@@H](Cc1c[nH]c2ccccc12)C(=O)O)c1c[nH]c2ccccc12 | P2RY14 | cAMP, antagonist | HEK293 | 0.1 µM | inhibition | 36.7% |
| C=C1C(=O)O[C@@H]2C[C@@]3(C)CCCC(=C)[C@@H]3C[C@H]12 | Nuclear receptor subfamily 4 group A member 2 | thermal stability, DSF |  | 100 µM | ΔTm | -0.65 °C |
| Cc1cc(O)c(-c2ccc([C@@H](C)CN(C)C)cc2)c2c1[nH]c(=O)c1sccc12 | Microtubule-associated serine/threonine-protein kinase 4 (MAST4, Homo sapiens, UniProt O15021) | enzyme activity, inhibitor |  | 0.1 µM | inhibition | 2% |
| NC/C(=C\F)COc1cccc(Cn2c(=S)[nH]c(=O)c3[nH]cnc32)c1 | Eosinophil peroxidase (Homo sapiens, UniProt P11678) | enzyme activity, inhibitor |  | 5 µM | remaining activity | 149% |
| C[C@]1(O)CCCN(c2nc(Nc3ccc(S(=O)(=O)N[C@H]4CC[C@H](CN5CCN(c6ccc(C7CCC(=O)NC7=O)cc6F)CC5)CC4)cc3Cl)ncc2C(F)(F)F)C1 (stereo partly drawn) | Serine/threonine-protein kinase ULK1 (ULK1, Homo sapiens, UniProt O75385) | binding, competition with immobilised ligand |  | 1 µM | remaining binding | 32% |
| CC(C)OC(=O)[C@H](Cc1c[nH]c2ccccc12)NC(=O)C1COc2ccccc2O1 (stereo partly drawn) | P2RY14 | cAMP, antagonist | HEK293 | 0.1 µM | inhibition | 9.84% |
| CC(C)n1c(/C=C/C(O)CC(O)CC(=O)O)c(-c2ccc(F)cc2)c2ccccc21 (stereo not drawn) | Nuclear receptor subfamily 4 group A member 2 | thermal stability, DSF |  | 100 µM | ΔTm | -0.62 °C |
